Paper PMC3846294 (Chemical research in toxicology, 2013)
Where two headings read alike, the source gives them in different places.

Columns and labels:
[1] = target: T1, hSULT2A1 (Homo sapiens, UniProt Q06520); assay: Binding of PAP to quinone-pretreated hSULT2A1; conditions: in the absence of DHEA; pretreatment with 10 μM quinone
T1 sequence (Q06520 1-285): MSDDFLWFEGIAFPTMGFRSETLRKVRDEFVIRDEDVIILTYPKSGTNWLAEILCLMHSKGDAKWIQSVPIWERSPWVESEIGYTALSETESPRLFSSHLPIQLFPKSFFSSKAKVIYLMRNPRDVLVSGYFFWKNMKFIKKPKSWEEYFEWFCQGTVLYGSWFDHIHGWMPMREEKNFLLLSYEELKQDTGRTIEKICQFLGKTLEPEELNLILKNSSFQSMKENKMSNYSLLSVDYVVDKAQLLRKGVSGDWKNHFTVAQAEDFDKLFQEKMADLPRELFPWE
Outline: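 Purified recombinant hSULT2A1 was expressed in E. coli BL21(DE3) and pretreated with test compound for 1 h at 25 °C. It was then placed at 15 nM final (dimer) in 0.25 M potassium phosphate, pH 7.4, without DHEA, 20 min before titration. PAP was added to 0.5–300 μM final at 37 °C. Intrinsic fluorescence (ex 290/em 347 nm) was read 10 s after each addition, dilution-corrected, in duplicate. Dissociation constants were derived.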

[2] = target: T1, hSULT2A1; assay: Structural modification of hSULT2A1 by quinones, proteolytic digestion and LC/MS; conditions: 15 μM hSULT2A1 with 250 μM quinone, 1 h, pH 8.0, 25 °C
Outline: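 Recombinant hSULT2A1 was expressed in E. coli BL21(DE3), purified, and desalted of DTT into 50 mM Tris-HCl pH 8.0. 15 μg enzyme was reacted with quinone (17:1 molar ratio), then alkylated with 45 mM final 4-vinylpyridine for 1 h. Digestion used 0.6 μg trypsin with 10% v/v acetonitrile at 37 °C for 16 h, plus 1 μg Glu-C where needed. Peptides were analysed by LC/MS.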

[3] = target: T1, hSULT2A1; format: biochemical; conditions: 100-fold dilution, 0.5 μM DHEA (Figure 4)
Outline: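 E. coli-expressed, purified hSULT2A1 was preincubated with test compound for 1 h at 25 °C, then diluted 100-fold into a standard assay containing 0.5 μM 3H-DHEA. The mixture was prewarmed at 37 °C for 2 min, and the reaction was started with 30 ng of enzyme. It ran for 3 or 4 min at 37 °C to keep initial velocity. Runs were in triplicate, mean ± SD, compared with untreated enzyme by paired two-tailed t test (p < 0.05).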

| Compound | Binding of PAP to the pretreated enzyme [1] | Protein adducts at cysteines of hSULT2A1 [2] | Catalytic activity of hSULT2A1 following preincubation with PBQ ([3]; PBQ 0.5 μM or 1.0 μM) | Catalytic activity of hSULT2A1 following preincubation with PBQ ([3]; PBQ 5.0 μM or higher) |
| --- | --- | --- | --- | --- |
| 4′-chlorophenyl-2,5-benzoquinone [4′-Cl-BQ] | no detectable binding of PAP | protein adducts were observed at Cys55 and Cys199 | – | – |
| O=C1C=CC(=O)C(c2ccccc2Cl)=C1 [2′-Cl-BQ, 2′-chlorophenyl-2,5-benzoquinone] | no detectable binding of PAP | protein adducts were observed at Cys55 and Cys199 | – | – |
| O=C1C=C(Cl)C(=O)C(c2ccc(Cl)cc2)=C1Cl [3,6,4′-triCl-BQ, 4′-chlorophenyl-3,6-dichloro-2,5-benzoquinone] | – | a dichlorinated adduct was found in the digested peptides containing Cys55 and Cys199 | – | – |
| O=C1C=CC(=O)C(c2ccccc2)=C1 [PBQ, phenyl-2,5-benzoquinone] | – | protein adducts were observed at Cys55 and Cys199 | increase in the catalytic activity | decreases in catalytic activity |
